pEC50, pIC50: −log10 of the molar value.
Assays:
[1] = target: T1, Glucagon-like peptide 1 receptor (Rattus norvegicus, UniProt P32301); experiment: Agonist activity at rat GLP1R expressed in HEK293 cells assessed as stimulation of cAMP levels incubated for 6 hrs by multiple response element/cAMP response element (MRE/CRE)-driven reporter gene assay; assay type: functional, cell-based
T1 sequence (P32301 whole entry): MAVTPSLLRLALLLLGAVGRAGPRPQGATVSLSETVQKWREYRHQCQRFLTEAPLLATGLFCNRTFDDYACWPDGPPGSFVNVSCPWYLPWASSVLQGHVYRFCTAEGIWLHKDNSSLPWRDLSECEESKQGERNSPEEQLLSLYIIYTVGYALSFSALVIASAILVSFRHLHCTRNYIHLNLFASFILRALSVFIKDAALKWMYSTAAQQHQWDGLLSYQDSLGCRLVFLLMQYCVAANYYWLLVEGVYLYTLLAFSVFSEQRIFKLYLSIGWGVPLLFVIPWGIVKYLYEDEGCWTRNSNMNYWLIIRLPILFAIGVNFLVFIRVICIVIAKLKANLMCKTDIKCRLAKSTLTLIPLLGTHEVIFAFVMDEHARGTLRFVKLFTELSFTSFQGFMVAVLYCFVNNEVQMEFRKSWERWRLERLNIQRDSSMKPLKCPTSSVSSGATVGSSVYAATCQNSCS
Summary of the method: (§1)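 Stable HEK293 line co-expressing rat GLP-1R (pCMV-Tag2B) and a luciferase reporter with 3× MRE plus 1× CRE, seeded at 40000 cells/well and cultured overnight. Compounds in DMSO or GLP-1(7−37) were added for 6 h, then cells were lysed and luciferase read (Steady-Glo). The 10 nM GLP-1 maximum was taken as 100%. Mean ± SEM of two independent experiments; some values come from a single run.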

[2] = target: T2, Glucagon-like peptide 1 receptor (Rattus norvegicus) (UniProt P32301); experiment: Inhibition of [125I]GLP1 (7-36) amide binding to rat GLP1R expressed in HEK293 cells relative to untreated control; assay type: cell-based; parameters: concentration or dose not given beside the values; conditions: concentration not given here
T2 sequence (whole entry): T1 sequence (P32301 whole entry)
Summary of the method: (§2)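 Membranes (17 μg protein) from HEK293 cells stably expressing rat GLP-1R were preincubated 5 h at 4 °C with FlashBlue beads (150 μg). Then 40 pM [125I]GLP-1(7−36) amide or [125I]Exendin(9−39) was added with aprotinin 2 μg/mL, leupeptin 100 μM and test compound at varied concentrations. Incubated overnight at 4 °C, then bound radioactivity counted. Mean ± SEM of two independent experiments.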

[3] = target: T1, Glucagon-like peptide 1 receptor; experiment: Inhibition of [125I]GLP1 (7-36) amide binding to rat GLP1R expressed in HEK293 cells; assay type: cell-based; summary of the method: as §2
[4] = target: T2, Glucagon-like peptide 1 receptor (Rattus norvegicus); experiment: Agonist activity at rat GLP1R expressed in HEK293 cells assessed as stimulation of cAMP levels incubated for 6 hrs by multiple response element/cAMP response element (MRE/CRE)-driven reporter gene assay relative to 10 nM GLP1; assay type: functional, cell-based; summary of the method: as §1
[5] = target: T2, Glucagon-like peptide 1 receptor (Rattus norvegicus); experiment: Inhibition of [125I]Exendin (9-39) binding to rat GLP1R expressed in HEK293 cells; assay type: cell-based; parameters: concentration or dose not given beside the values; conditions: concentration not given here; summary of the method: as §2

Q: `CCCC(=O)Oc1ccc([C@H]2[C@](NC(=O)c3ccc(NC(=O)OC(C)(C)C)cc3)(C(=O)O)[C@@H](c3ccc(OC(=O)CCC)c(OC)c3)[C@]2(NC(=O)c2ccc(NC(=O)OC(C)(C)C)cc2)C(=O)O)cc1OC` was tested. Which pEC50 [1] did it give?
A: 5.48

Q: And the inhibition [2]?
A: 65.1%

Q: And the pIC50 [3]?
A: 5.12

Q: And the Efficacy [4]?
A: 86%

Q: And the inhibition [5]?
A: 53.8%

Q: How did the pEC50 [1] turn out when `COc1cc([C@H]2[C@](NC(=O)c3ccc(NC(=O)OC(C)(C)C)cc3)(C(=O)OC)[C@@H](c3ccc(OC(=O)c4cccs4)c(OC)c3)[C@]2(NC(=O)c2ccc(NC(=O)OC(C)(C)C)cc2)C(=O)OC)ccc1OC(=O)c1cccs1` was run?
A: < 4.70

Q: And the inhibition [2]?
A: < 15%

Q: What about the pIC50 [3] of the same molecule?
A: < 4.70

Q: What about the Efficacy [4] of the same molecule?
A: < 15%

Q: What about the inhibition [5] of the same molecule?
A: < 15%

Q: How did the pEC50 [1] turn out when `COc1cc([C@H]2[C@](NC(=O)c3ccc(NC(=O)OC(C)(C)C)cc3)(C(N)=O)[C@@H](c3ccc(OC(=O)c4cccs4)c(OC)c3)[C@]2(NC(=O)c2ccc(NC(=O)OC(C)(C)C)cc2)C(N)=O)ccc1OC(=O)c1cccs1` was run?
A: < 4.70

Q: And the inhibition [2]?
A: < 15%

Q: What about the pIC50 [3] of the same molecule?
A: < 4.70

Q: What about the Efficacy [4] of the same molecule?
A: < 15%

Q: And the inhibition [5]?
A: < 15%

Q: `COc1cc([C@H]2[C@](NC(=O)c3ccc(NC(=O)C4CC4)cc3)(C(=O)O)[C@@H](c3ccc(OC(=O)c4cccs4)c(OC)c3)[C@]2(NC(=O)c2ccc(NC(=O)C3CC3)cc2)C(=O)O)ccc1OC(=O)c1cccs1` was tested. Which pEC50 [1] did it give?
A: 6.83

Q: What about the inhibition [2] of the same molecule?
A: 86.4%

Q: And the pIC50 [3]?
A: 5.92

Q: And the Efficacy [4]?
A: 84.2%

Q: What about the inhibition [5] of the same molecule?
A: 67.8%

Q: With `COc1cc([C@H]2[C@](NC(=O)c3ccc(NC(=O)OC(C)(C)C)cc3)(C(=O)O)[C@@H](c3ccc(OC(=O)c4ccc(C)s4)c(OC)c3)[C@]2(NC(=O)c2ccc(NC(=O)OC(C)(C)C)cc2)C(=O)O)ccc1OC(=O)c1ccc(C)s1` as the molecule, how does the pEC50 [1] read?
A: 4.72

Q: What about the inhibition [2] of the same molecule?
A: 40.1%

Q: And the pIC50 [3]?
A: 4.76

Q: And the Efficacy [4]?
A: 67%

Q: What about the inhibition [5] of the same molecule?
A: 29.4%

Q: How did the pEC50 [1] turn out when `COc1cc([C@H]2[C@](NC(=O)c3ccc(NC(=S)Nc4cccc5ccccc45)cc3)(C(=O)O)[C@@H](c3ccc(OC(=O)c4cccs4)c(OC)c3)[C@]2(NC(=O)c2ccc(NC(=S)Nc3cccc4ccccc34)cc2)C(=O)O)ccc1OC(=O)c1cccs1` was run?
A: 5.67

Q: And the inhibition [2]?
A: 57.4%

Q: And the pIC50 [3]?
A: 5.52

Q: And the Efficacy [4]?
A: 29.8%

Q: And the inhibition [5]?
A: 52.3%

From ChEMBL document CHEMBL2157924, “Cyclobutane derivatives as novel nonpeptidic small molecule agonists of glucagon-like peptide-1 receptor” (J Med Chem, 2012)
